Experimental data reported in ChEMBL document CHEMBL1140821, “Novel indole-3-sulfonamides as potent HIV non-nucleoside reverse transcriptase inhibitors (NNRTIs)” (Bioorg Med Chem Lett, 2008).

Experiments:
[1] = Inhibition of HIV NL43 recombinant reverse transcriptase by scintillation proximity assay; design: species or system Human immunodeficiency virus
Summary of the method: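 Purified recombinant wild-type RT (NL_43) polymerase activity measured as 3H-dNTP incorporation, using a 500 nt heteropolymeric RNA template with biotinylated DNA primer. Read by scintillation proximity assay.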

[2] = tested on: Human immunodeficiency virus; experiment: Antiviral activity against HIV 3B in MT4 cells assessed as inhibition of replication after 3 days in presence of 10% fetal bovine serum; type: functional; conditions: Human immunodeficiency virus 1, 3B, MT4, 72 h; read-out: CIC95
Summary of the method: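 MT4 cells infected overnight with wild-type H9IIIB virus (moi 0.01) without compound, washed, then cultured 3 days across a compound concentration range in 10% FBS. Replication read as p24 in culture supernatants. CIC95 = lowest concentration inhibiting replication by ≥95%.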

[3] = molecular target: Human immunodeficiency virus type 1 reverse transcriptase (Human immunodeficiency virus 1, UniProt Q72547, K103N); experiment: Inhibition of HIV NL43 recombinant reverse transcriptase K103N mutant by scintillation proximity assay
[4] = molecular target: Human immunodeficiency virus type 1 reverse transcriptase (Human immunodeficiency virus 1, UniProt Q72547, Y181C); experiment: Inhibition of HIV HXB2 recombinant reverse transcriptase Y181C mutant by scintillation proximity assay

For `NC(=O)c1[nH]c2ccc(C#CC3CC3)cc2c1S(=O)(=O)N1CCCC1`, which IC50 [1] is on record?
The IC50 was 430 nM.

What about the IC95 [2] of the same compound?
Its IC95 is 630 nM.

Which results are given for `Cc1cnc(-c2[nH]c3ccc(Cl)cc3c2S(=O)(=O)c2ccccc2)[nH]1`?
IC50 [1]: 5 nM; IC95 [2]: 12 nM

Which IC50 [1] does the source give for `O=C(NCc1c(F)cccc1Cl)c1[nH]c2ccc(Br)cc2c1S(=O)(=O)N1CCCC1` here?
The IC50 was 3.8 nM.

And the IC50 [3]?
The IC50 was 20 nM.

What about the IC95 [2] of the same compound?
The IC95 was 25 nM.

And the IC50 [4]?
The IC50 was 16 nM.

For `NC(=O)c1[nH]c2ccc(Cl)cc2c1S(=O)(=O)N1CCCC1`, which IC50 [1] is on record?
Its IC50 is 3.9 nM.

What about the IC50 [3] of the same compound?
The IC50 was 1960 nM.

What about the IC95 [2] of the same compound?
The IC95 was less than 7.8 nM.

And the IC50 [4]?
The IC50 was 48 nM.

For `NC(=O)c1[nH]c2ccc(Br)cc2c1S(=O)(=O)NC1CCC(F)(F)C1` (centres undefined), which IC50 [1] is on record?
The IC50 was 0.2 nM.

What about the IC95 [2] of the same compound?
Its IC95 is 140 nM.

With `NC(=O)c1[nH]c2ccc(Br)cc2c1S(=O)(=O)N1CCCCC1` as the compound, how does the IC50 [1] read?
Its IC50 is 5.7 nM.

And the IC95 [2]?
Its IC95 is 16 nM.

Which IC50 [1] does the source give for `NC(=O)c1[nH]c2ccc(-c3cccnc3)cc2c1S(=O)(=O)N1CCCC1` here?
The IC50 was 2200 nM.

What about the IC95 [2] of the same compound?
Its IC95 is 310 nM.

For `O=S(=O)(c1c(-c2nc3cccnc3[nH]2)[nH]c2ccc(Br)cc12)N1CCCC1`, which IC50 [1] is on record?
The IC50 was 40 nM.

What about the IC50 [3] of the same compound?
Its IC50 is 370 nM.

What about the IC95 [2] of the same compound?
Its IC95 is 82 nM.

What about the IC50 [4] of the same compound?
The IC50 was 5000 nM.

Which IC50 [1] does the source give for `O=S(=O)(c1c(-c2ncc(-c3ccccc3)[nH]2)[nH]c2ccc(Br)cc12)N1CCCC1` here?
The IC50 was 11 nM.

What about the IC50 [3] of the same compound?
Its IC50 is 150 nM.

And the IC95 [2]?
The IC95 was 67 nM.

And the IC50 [4]?
The IC50 was greater than 9100 nM.

For `O=C(NCc1ccncc1)c1[nH]c2ccc(Br)cc2c1S(=O)(=O)N1CCCC1`, which IC50 [1] is on record?
The IC50 was 14 nM.

And the IC50 [3]?
The IC50 was 170 nM.

What about the IC95 [2] of the same compound?
The IC95 was less than 7.8 nM.

What about the IC50 [4] of the same compound?
Its IC50 is 6.3 nM.

Which IC50 [1] does the source give for `O=S(=O)(c1c(-c2nc3ccccc3[nH]2)[nH]c2ccc(Br)cc12)N1CCCC1` here?
Its IC50 is 6.9 nM.

And the IC50 [3]?
Its IC50 is 280 nM.

And the IC95 [2]?
The IC95 was 78 nM.

And the IC50 [4]?
The IC50 was 38 nM.

Which results are given for `CCCNS(=O)(=O)c1c(C(N)=O)[nH]c2ccc(Br)cc12`?
IC50 [1]: 19 nM; IC95 [2]: 160 nM

With `CCC(OC)c1cnc(-c2[nH]c3ccc(Br)cc3c2S(=O)(=O)N2CCCC2)[nH]1` (centres undefined) as the compound, how does the IC50 [1] read?
Its IC50 is 16 nM.

What about the IC50 [3] of the same compound?
Its IC50 is 110 nM.

What about the IC95 [2] of the same compound?
Its IC95 is 100 nM.

And the IC50 [4]?
The IC50 was 240 nM.

Which IC50 [3] does the source give for `NC(=O)c1[nH]c2ccc(Br)cc2c1S(=O)(=O)N1CCCC1` here?
The IC50 was 10000 nM.

And the IC95 [2]?
The IC95 was less than 7.8 nM.

And the IC50 [4]?
Its IC50 is 120 nM.

Which IC50 [1] does the source give for `O=C(NCCO)c1[nH]c2ccc(Br)cc2c1S(=O)(=O)N1CCCC1` here?
The IC50 was 15 nM.

What about the IC50 [3] of the same compound?
The IC50 was 2800 nM.

What about the IC95 [2] of the same compound?
The IC95 was 625 nM.

And the IC50 [4]?
The IC50 was 6.9 nM.

For `CCC(O)c1cnc(-c2[nH]c3ccc(Br)cc3c2S(=O)(=O)N2CCCC2)[nH]1` (centres undefined), which IC50 [1] is on record?
Its IC50 is 8.8 nM.

And the IC50 [3]?
Its IC50 is 62 nM.

And the IC95 [2]?
Its IC95 is 50 nM.

And the IC50 [4]?
The IC50 was 2600 nM.

With `NC(=O)c1[nH]c2ccc(Cc3ccc(Cl)cn3)cc2c1S(=O)(=O)N1CCCC1` as the compound, how does the IC50 [1] read?
The IC50 was 59 nM.

And the IC50 [3]?
The IC50 was 8200 nM.

And the IC50 [4]?
The IC50 was greater than 10000 nM.

With `O=C(NCc1ccccc1O)c1[nH]c2ccc(Br)cc2c1S(=O)(=O)N1CCCC1` as the compound, how does the IC50 [1] read?
The IC50 was 2.4 nM.

And the IC50 [3]?
Its IC50 is 31 nM.

And the IC95 [2]?
Its IC95 is 23 nM.

What about the IC50 [4] of the same compound?
The IC50 was 9.4 nM.

Which IC50 [1] does the source give for `NC(=O)c1[nH]c2ccc(Br)cc2c1S(=O)(=O)NC1CCCC1` here?
Its IC50 is 18 nM.

And the IC95 [2]?
The IC95 was 125 nM.

With `O=C(NCc1cncs1)c1[nH]c2ccc(Br)cc2c1S(=O)(=O)N1CCCC1` as the compound, how does the IC50 [1] read?
The IC50 was 6.2 nM.

And the IC50 [3]?
Its IC50 is 93 nM.

What about the IC95 [2] of the same compound?
Its IC95 is 16 nM.

What about the IC50 [4] of the same compound?
Its IC50 is 6 nM.

For `COc1ccc2nc(-c3[nH]c4ccc(Br)cc4c3S(=O)(=O)N3CCCC3)[nH]c2c1`, which IC50 [1] is on record?
The IC50 was 45 nM.

And the IC50 [3]?
Its IC50 is 150 nM.

And the IC95 [2]?
The IC95 was 400 nM.

What about the IC50 [4] of the same compound?
Its IC50 is 5100 nM.

Which IC50 [1] does the source give for `NC(=O)c1[nH]c2ccc(Br)cc2c1S(=O)(=O)N1CCC(F)(F)CC1` here?
The IC50 was 4.5 nM.

What about the IC95 [2] of the same compound?
Its IC95 is 410 nM.

Which IC50 [1] does the source give for `O=C(NCc1nccs1)c1[nH]c2ccc(Br)cc2c1S(=O)(=O)N1CCCC1` here?
Its IC50 is 2.8 nM.

And the IC50 [3]?
Its IC50 is 280 nM.

What about the IC95 [2] of the same compound?
Its IC95 is less than 7.8 nM.

What about the IC50 [4] of the same compound?
Its IC50 is 200 nM.

What does the source list for `NC(=O)c1[nH]c2ccc(-c3ccccc3)cc2c1S(=O)(=O)N1CCCC1`?
IC50 [1]: 550 nM; IC95 [2]: 1300 nM

What does the source list for `O=S(=O)(c1c(-c2nc3ccc(F)cc3[nH]2)[nH]c2ccc(Br)cc12)N1CCCC1`?
IC50 [1]: 15 nM; IC50 [3]: 220 nM; IC95 [2]: 280 nM; IC50 [4]: 5300 nM

What does the source list for `NC(=O)c1[nH]c2ccc(Br)cc2c1S(=O)(=O)NC1CCCCC1`?
IC50 [1]: 14 nM; IC95 [2]: 125 nM

Which results are given for `NC(=O)c1[nH]c2ccc(Br)cc2c1S(=O)(=O)NC1CCC1`?
IC50 [1]: 0.5 nM; IC95 [2]: 125 nM

For `Cc1cnc(-c2[nH]c3ccc(Br)cc3c2S(=O)(=O)N2CCCC2)[nH]1`, which IC50 [1] is on record?
Its IC50 is 3.1 nM.

What about the IC50 [3] of the same compound?
Its IC50 is 42 nM.

And the IC95 [2]?
Its IC95 is less than 7.8 nM.

What about the IC50 [4] of the same compound?
The IC50 was 25 nM.

Which IC50 [1] does the source give for `O=S(=O)(c1c(-c2nc3cccc(O)c3[nH]2)[nH]c2ccc(Br)cc12)N1CCCC1` here?
The IC50 was 10 nM.

And the IC50 [3]?
Its IC50 is 48 nM.

And the IC95 [2]?
Its IC95 is 82 nM.

And the IC50 [4]?
Its IC50 is 810 nM.

Which IC50 [1] does the source give for `O=C(NCc1ccnc2ccccc12)c1[nH]c2ccc(Br)cc2c1S(=O)(=O)N1CCCC1` here?
The IC50 was 3.1 nM.

And the IC50 [3]?
The IC50 was 25 nM.

What about the IC95 [2] of the same compound?
Its IC95 is 82 nM.

What about the IC50 [4] of the same compound?
The IC50 was 63 nM.

For `O=C(NCc1ccn[nH]1)c1[nH]c2ccc(Br)cc2c1S(=O)(=O)N1CCCC1`, which IC50 [1] is on record?
Its IC50 is 2.5 nM.

What about the IC50 [3] of the same compound?
The IC50 was 260 nM.

What about the IC95 [2] of the same compound?
Its IC95 is less than 7.8 nM.

What about the IC50 [4] of the same compound?
The IC50 was 829 nM.

Which IC50 [1] does the source give for `NC(=O)c1[nH]c2ccc(C3CC3)cc2c1S(=O)(=O)N1CCCC1` here?
The IC50 was 940 nM.

And the IC95 [2]?
The IC95 was 160 nM.

With `N#Cc1ccc2[nH]c(C(N)=O)c(S(=O)(=O)N3CCCC3)c2c1` as the compound, how does the IC50 [1] read?
Its IC50 is 9.1 nM.

What about the IC50 [3] of the same compound?
Its IC50 is 2300 nM.

What about the IC95 [2] of the same compound?
Its IC95 is 16 nM.

What about the IC50 [4] of the same compound?
Its IC50 is greater than 10000 nM.

What does the source list for `NC(=O)c1[nH]c2ccc(Cl)cc2c1S(=O)(=O)c1ccccc1` [L-737126]?
IC50 [1]: 3 nM; IC50 [3]: 116 nM; IC50 [4]: 71 nM
